Results: ChEMBL document CHEMBL3045615, “Synthesis and herbicidal evaluation of novel 3-[(alpha-hydroxy-substituted)benzylidene]pyrrolidine-2,4-diones” (J Agric Food Chem, 2005)

Assays:
Format in all cases: functional
[1] = system: Echinochloa crus-galli; experiment: Herbicidal activity against Echinochloa crus-galli (barnyard grass) assessed as inhibition in green house at 375 g/ha pre-emergence treatment measured after 15 days; settings: 360 h
Summary of the method: (§1)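 Greenhouse pot test. Two replicates per treatment. Control was the same amount of water, N,N-dimethylformamide and Tween 20. Fresh weights were taken 15 days after treatment, and percentage inhibition was calculated relative to controls.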

[2] = system: Brassica rapa subsp. oleifera; experiment: Herbicidal activity against Brassica rapa subsp. oleifera assessed as inhibition of root growth at 10 ug/ml at 28 +/- 1 degC measured after 65 hr by root test
Summary of the method: (§2)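 Rape seeds were presoaked 4 h in distilled water. About 15 seeds were placed per 6-cm Petri plate on filter paper pre-wetted with 2 mL inhibitor solution. Plates germinated in the dark for 65 h at 28 ± 1 °C. Root length of 10 roots per plate was measured and averaged. Result expressed as percentage inhibition.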

[3] = system: Echinochloa crus-galli; experiment: Herbicidal activity against Echinochloa crus-galli (barnyard grass) assessed as inhibition in green house at 750 g/ha pre-emergence treatment measured after 15 days; settings: 360 h; summary of the method: as §1
[4] = system: Brassica rapa subsp. oleifera; experiment: Herbicidal activity against Brassica rapa subsp. oleifera assessed as inhibition of root growth at 100 ug/ml at 28 +/- 1 degC measured after 65 hr by root test; summary of the method: as §2
[5] = system: Echinochloa crus-galli; experiment: Herbicidal activity against Echinochloa crus-galli (barnyard grass) assessed as inhibition of seedling growth at 10 ug/ml at 28 +/- 1 degC measured after 65 hr by cup test
[6] = system: Echinochloa crus-galli; experiment: Herbicidal activity against Echinochloa crus-galli (barnyard grass) assessed as inhibition in green house at 187.5 g/ha pre-emergence treatment measured after 15 days; settings: 360 h; summary of the method: as §1
[7] = system: Echinochloa crus-galli; experiment: Herbicidal activity against Echinochloa crus-galli (barnyard grass) assessed as inhibition of seedling growth at 100 ug/ml at 28 +/- 1 degC measured after 65 hr by cup test
[8] = system: Echinochloa crus-galli; experiment: Herbicidal activity against Echinochloa crus-galli (barnyard grass) assessed as inhibition in green house at 93.75 g/ha pre-emergence treatment measured after 15 days; settings: 360 h; summary of the method: as §1
[9] = system: Digitaria sanguinalis; experiment: Herbicidal activity against Digitaria sanguinalis (hairy crabgrass) assessed as inhibition in green house at 187.5 g/ha pre-emergence treatment measured after 15 days; settings: 360 h; summary of the method: as §1
[10] = system: Digitaria sanguinalis; experiment: Herbicidal activity against Digitaria sanguinalis (hairy crabgrass) assessed as inhibition in green house at 375 g/ha pre-emergence treatment measured after 15 days; settings: 360 h; summary of the method: as §1
[11] = system: Digitaria sanguinalis; experiment: Herbicidal activity against Digitaria sanguinalis (hairy crabgrass) assessed as inhibition in green house at 750 g/ha pre-emergence treatment measured after 15 days; settings: 360 h; summary of the method: as §1
[12] = system: Digitaria sanguinalis; experiment: Herbicidal activity against Digitaria sanguinalis (hairy crabgrass) assessed as inhibition in green house at 93.75 g/ha pre-emergence treatment measured after 15 days; settings: 360 h; summary of the method: as §1
[13] = system: Echinochloa crus-galli; experiment: Herbicidal activity against Echinochloa crus-galli (barnyard grass) assessed as inhibition in green house at 1500 g/ha post-emergence treatment measured after 15 days; settings: 360 h; summary of the method: as §1
[14] = system: Brassica rapa subsp. oleifera; experiment: Herbicidal activity against Brassica rapa subsp. oleifera assessed as inhibition in green house at 1500 g/ha post-emergence treatment measured after 15 days; settings: 360 h; summary of the method: as §1
[15] = system: Brassica rapa subsp. oleifera; experiment: Herbicidal activity against Brassica rapa subsp. oleifera assessed as inhibition in green house at 1500 g/ha pre-emergence treatment measured after 15 days; settings: 360 h; summary of the method: as §1
[16] = system: Amaranthus retroflexus; experiment: Herbicidal activity against Amaranthus retroflexus assessed as inhibition in green house at 1500 g/ha post-emergence treatment measured after 15 days; settings: 360 h; summary of the method: as §1
[17] = system: Echinochloa crus-galli; experiment: Herbicidal activity against Echinochloa crus-galli (barnyard grass) assessed as inhibition in green house at 1500 g/ha pre-emergence treatment measured after 15 days; settings: 360 h; summary of the method: as §1
[18] = system: Digitaria sanguinalis; experiment: Herbicidal activity against Digitaria sanguinalis (hairy crabgrass) assessed as inhibition in green house at 1500 g/ha pre-emergence treatment measured after 15 days; settings: 360 h; summary of the method: as §1
[19] = system: Digitaria sanguinalis; experiment: Herbicidal activity against Digitaria sanguinalis (hairy crabgrass) assessed as inhibition in green house at 1500 g/ha post-emergence treatment measured after 15 days; settings: 360 h; summary of the method: as §1
[20] = system: Amaranthus retroflexus; experiment: Herbicidal activity against Amaranthus retroflexus assessed as inhibition in green house at 1500 g/ha pre-emergence treatment measured after 15 days; settings: 360 h; summary of the method: as §1

Row | Compound | inhibition at 375 g/ha [1] [%] | inhibition at 10 µg/mL [2] [%] | inhibition at 750 g/ha [3] [%] | inhibition at 100 µg/mL [4] [%] | inhibition at 10 µg/mL [5] [%] | inhibition at 187.5 g/ha [6] [%] | inhibition at 100 µg/mL [7] [%] | inhibition at 93.75 g/ha [8] [%] | inhibition at 187.5 g/ha [9] [%] | inhibition at 375 g/ha [10] [%] | inhibition at 750 g/ha [11] [%] | inhibition at 93.75 g/ha [12] [%] | inhibition at 1500 g/ha [13] [%] | inhibition at 1500 g/ha [14] [%] | inhibition at 1500 g/ha [15] [%] | inhibition at 1500 g/ha [16] [%] | inhibition at 1500 g/ha [17] [%] | inhibition at 1500 g/ha [18] [%] | inhibition at 1500 g/ha [19] [%] | inhibition at 1500 g/ha [20] [%]
1 | COc1ccc(/C(O)=C2\C(=O)CN(C(C)C)C2=O)c(OC)c1 | 100 | 27 | 100 | 69 | 78 | 93 | 80 | 34 | 68 | 77 | 93 | 0 |  |  |  |  |  |  |  | 
2 | CCOc1ccc(/C(O)=C2\C(=O)CN(C3CC3)C2=O)cc1 | 13 | 0 | 99 | 47 | 78 | 0 | 79 |  | 18 | 33 | 77 |  | 0 | 0 | 6 | 13 | 100 | 42 | 6 | 0
3 | O=C1CN(C2CC2)C(=O)/C1=C(\O)c1cccc(Oc2ccccc2)c1 |  | 28 |  | 80 | 58 |  | 66 |  |  |  |  |  | 15 | 3 | 0 | 9 | 0 | 0 | 10 | 0
4 | CS(=O)(=O)c1ccc(C(=O)C2C(=O)CCCC2=O)c(Cl)c1 [SULCOTRIONE] | 100 |  | 100 |  |  | 93 |  | 70 | 100 | 100 | 100 | 100 |  |  |  |  |  |  |  | 
5 | CCOc1ccc(/C(O)=C2\C(=O)CN(C(C)C)C2=O)cc1 | 94 | 8 | 98 | 82 | 79 | 52 | 80 | 8 | 84 | 94 | 96 | 22 | 19 | 0 | 0 | 0 | 100 | 98 | 0 | 0
6 | COc1ccc(/C(O)=C2\C(=O)CN(C3CC3)C2=O)cc1 | 7 | 35 | 69 | 70 | 62 |  | 66 |  |  | 69 | 73 |  | 0 | 0 | 0 | 0 | 81 | 57 | 0 | 0
